Experimental data from ChEMBL document CHEMBL4014320 (J Med Chem, 2017).

Experiments:
[1] = biological target: T1, Peroxisome proliferator-activated receptor gamma (Homo sapiens) (UniProt P37231); test: Agonist activity at human GAL4 fused PPARgamma-Hinge-LBD expressed in HEK293T cells after 18 hrs by luciferase reporter gene assay relative to rosiglitazone; type: cell-based; conditions: HEK-293T
T1 sequence (whole entry): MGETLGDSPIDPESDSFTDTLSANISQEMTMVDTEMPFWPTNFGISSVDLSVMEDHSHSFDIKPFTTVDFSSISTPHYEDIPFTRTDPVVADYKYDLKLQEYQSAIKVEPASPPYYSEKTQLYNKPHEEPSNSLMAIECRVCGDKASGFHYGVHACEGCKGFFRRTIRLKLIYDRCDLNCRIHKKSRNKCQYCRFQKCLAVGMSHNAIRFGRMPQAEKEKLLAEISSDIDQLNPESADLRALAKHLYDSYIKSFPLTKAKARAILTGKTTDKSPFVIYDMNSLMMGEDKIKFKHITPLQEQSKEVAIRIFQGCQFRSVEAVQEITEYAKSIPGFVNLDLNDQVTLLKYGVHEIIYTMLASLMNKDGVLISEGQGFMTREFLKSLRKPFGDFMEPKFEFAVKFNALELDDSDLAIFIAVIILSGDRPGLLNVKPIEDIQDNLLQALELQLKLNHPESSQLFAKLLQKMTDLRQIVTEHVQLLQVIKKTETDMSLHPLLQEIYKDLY
Method in brief: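 HEK293T cells carried transfected human GAL4-PPARγ-hinge-LBD and a 5× UAS-luciferase reporter. Maximal transcriptional output was normalized to rosiglitazone, taken as 100% transactivation. Points were run in triplicate, with two biological replicates.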

[2] = biological target: T2, Peroxisome proliferator-activated receptor gamma (Homo sapiens, UniProt P37231); test: Agonist activity at human GAL4 fused PPARgamma-Hinge-LBD expressed in HEK293T cells after 18 hrs by luciferase reporter gene assay; type: cell-based, HEK-293T
T2 sequence (P37231 whole entry): T1 sequence (whole entry)
Method in brief: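 HEK293T cells were co-transfected with human GAL4-PPARγ-hinge-LBD and a 5× multimerized UAS-luciferase reporter (4.5 μg each) and grown serum-free for 18 h at 37 °C under 5% CO2. After 18 h, luminescence was read. EC50 came from plotting fold change over DMSO; points were run in triplicate, with two biological replicates.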

Rattus norvegicus = test: Antidiabetic activity in Zucker fa/fa rat assessed as decrease in blood glucose levels at 0.3 mg/kg administered via oral gavage for 14 days by oral glucose tolerance test; type: functional; design: scale not given: the % may be the effect or the level left

| Compound | Activity [1] | EC50 [2] | Activity (Rattus norvegicus) |
| --- | --- | --- | --- |
| O=S(=O)(Nc1cc(Cl)c(Oc2cnc3ccccc3c2)c(Cl)c1)c1cccs1 | 14% | – | – |
| O=S(=O)(Nc1cc(Cl)c(Oc2cnc3ccccc3c2)c(Cl)c1)c1ccc(Br)cc1F | 13% | 2 nM | – |
| O=S(=O)(Nc1cc(Cl)c(Oc2cnc3ccccc3c2)c(Cl)c1)c1ccc(Br)cc1OC(F)(F)F | 21% | 4 nM | – |
| O=S(=O)(Nc1cc(Cl)c(Oc2cnc3ccccc3c2)c(Cl)c1)c1ccc(Br)cc1Cl | 27% | 134 nM | – |
| Cc1cc(C)c(S(=O)(=O)Nc2cc(Cl)c(Oc3cnc4ccccc4c3)c(Cl)c2)c(C)c1 | 14% | 3310 nM | – |
| COc1cccc(C(=O)Nc2cc(Cl)c(Oc3cnc4ccccc4c3)c(Cl)c2)c1 | 2% | – | – |
| O=S(=O)(Nc1cc(Cl)c(Oc2cnc3ccccc3c2)c(Cl)c1)c1ccc(Br)cc1 | 11% | 151 nM | – |
| Cc1cc(S(=O)(=O)Nc2cc(Cl)c(Oc3cnc4ccccc4c3)c(Cl)c2)ccc1Br | 29% | 600 nM | – |
| O=S(=O)(Nc1cc(Cl)c(Oc2cnc3ccccc3c2)c(Cl)c1)c1ccccc1Cl | 19% | 5810 nM | – |
| O=S(=O)(Nc1cc(Cl)c(Oc2cnc3ccccc3c2)c(Cl)c1)c1ccc(Br)c(F)c1 | 9% | 169 nM | – |
| O=S(=O)(Nc1cc(Cl)c(Oc2cnc3ccccc3c2)c(Cl)c1)c1ccc2ccccc2c1 | 23% | 4290 nM | – |
| O=S(=O)(Nc1cc(Cl)c(Oc2cnc3ccccc3c2)c(Cl)c1)c1ccc(Br)c(C(F)(F)F)c1 | 18% | 957 nM | – |
| O=S(=O)(Nc1cc(Cl)c(Oc2cnc3ccccc3c2)c(Cl)c1)c1cc(F)c(Br)cc1F | 10% | 131 nM | – |
| O=S(=O)(Nc1cc(Cl)c(Oc2cnc3ccccc3c2)c(Cl)c1)c1ccc(Br)cc1C(F)(F)F | 34% | 94 nM | – |
| O=S(=O)(Nc1cc(Cl)c(Oc2cnc3ccccc3c2)c(Cl)c1)c1ccc(Cl)cc1Cl [INT131] | – | – | 30% |
